Assay results reported in ChEMBL document CHEMBL1255444, “In vitro antibacterial activities of JNJ-Q2, a new broad-spectrum fluoroquinolone” (Antimicrob Agents Chemother, 2010).
In brackets after ≈: the same amount, converted by molar mass.

Columns and labels:
Format in all cases: functional
Streptococcus pneumoniae [1] = assay: Antibacterial activity against Streptococcus pneumoniae ATCC 49619 by broth microdilution method
Outline: (§1)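 MICs by CLSI M07-A7 broth microdilution in cation-adjusted Mueller-Hinton medium. For S. pneumoniae the medium was supplemented with 5% lysed horse blood. CLSI quality control strains were run alongside as appropriate.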

Staphylococcus aureus [2] = assay: Antibacterial activity against Staphylococcus aureus […] by broth microdilution method
Outline: (§2)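 CLSI M07-A7 broth microdilution MIC. Medium was cation-adjusted Mueller-Hinton broth. For S. pneumoniae it was Mueller-Hinton supplemented with 5% lysed horse blood. CLSI quality-control strains were included as appropriate.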

Staphylococcus aureus [3] = assay: Antibacterial activity against methicillin-susceptible Staphylococcus aureus by broth microdilution method
Staphylococcus aureus [4] = assay: Antibacterial activity against methicillin-resistant Staphylococcus aureus by broth microdilution method; outline: as §2
Staphylococcus aureus [5] = assay: Antibacterial activity against methicillin-, ciprofloxacin-resistant Staphylococcus aureus by broth microdilution method; outline: as §2
[6] = tested on: Staphylococcus epidermidis; assay: Antibacterial activity against methicillin-susceptible Staphylococcus epidermidis by broth microdilution method
[7] = tested on: Staphylococcus epidermidis; assay: Antibacterial activity against methicillin-resistant Staphylococcus epidermidis by broth microdilution method
[8] = tested on: Staphylococcus epidermidis; assay: Antibacterial activity against methicillin-, ciprofloxacin-resistant Staphylococcus epidermidis by broth microdilution method
Streptococcus pyogenes = assay: Antibacterial activity against Streptococcus pyogenes by broth microdilution method; outline: as §1
Streptococcus agalactiae = assay: Antibacterial activity against Streptococcus agalactiae by broth microdilution method; outline: as §1
[9] = Antibacterial activity against Streptococcus sp. group C by broth microdilution method
Outline: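 MICs by broth microdilution following CLSI M07-A7 in cation-adjusted Mueller-Hinton medium, using isolates from the J&JPRD culture collection. CLSI quality control strains were included as appropriate.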

Enterococcus faecalis = assay: Antibacterial activity against Enterococcus faecalis ATCC 29212 by broth microdilution method; outline: as §1
Enterococcus faecium = assay: Antibacterial activity against Enterococcus faecium by broth microdilution method; outline: as §1
Haemophilus influenzae = assay: Antibacterial activity against Haemophilus influenzae by broth microdilution method; outline: as §1
Moraxella catarrhalis = assay: Antibacterial activity against Moraxella catarrhalis by broth microdilution method; outline: as §1
Escherichia coli = assay: Antibacterial activity against ciprofloxacin-resistant Escherichia coli by broth microdilution method; outline: as §2
Klebsiella aerogenes = assay: Antibacterial activity against Enterobacter aerogenes by broth microdilution method; outline: as §1
Serratia marcescens = assay: Antibacterial activity against Serratia marcescens by broth microdilution method; outline: as §1
Proteus mirabilis = assay: Antibacterial activity against Proteus mirabilis by broth microdilution method; outline: as §1
Providencia stuartii = assay: Antibacterial activity against Providencia stuartii by broth microdilution method; outline: as §1
Citrobacter freundii = assay: Antibacterial activity against Citrobacter freundii by broth microdilution method; outline: as §1
Pseudomonas aeruginosa = assay: Antibacterial activity against Pseudomonas aeruginosa ATCC 27853 by broth microdilution method; outline: as §1
Streptococcus pneumoniae [10] = assay: Antibacterial activity against Streptococcus pneumoniae isolate OC7189 by broth microdilution method; outline: as §2
Streptococcus pneumoniae [11] = assay: Antibacterial activity against Streptococcus pneumoniae isolate OC6608 by broth microdilution method; outline: as §2
Streptococcus pneumoniae [12] = assay: Antibacterial activity against Streptococcus pneumoniae isolate OC5462 by broth microdilution method; outline: as §2
Streptococcus pneumoniae [13] = assay: Antibacterial activity against Streptococcus pneumoniae isolate OC7376 by broth microdilution method; outline: as §2
Streptococcus pneumoniae [14] = assay: Antibacterial activity against Streptococcus pneumoniae isolate OC6790 by broth microdilution method; outline: as §2
Streptococcus pneumoniae [15] = assay: Antibacterial activity against Streptococcus pneumoniae isolate OC7368 by broth microdilution method; outline: as §2
Streptococcus pneumoniae [16] = assay: Antibacterial activity against Streptococcus pneumoniae isolate OC7348 by broth microdilution method; outline: as §2
Streptococcus pneumoniae [17] = assay: Antibacterial activity against Streptococcus pneumoniae isolate OC6585 by broth microdilution method; outline: as §2
Streptococcus pneumoniae [18] = assay: Antibacterial activity against Streptococcus pneumoniae isolate OC6610 by broth microdilution method; outline: as §2
Staphylococcus aureus [19] = assay: Antibacterial activity against methicillin-resistant Staphylococcus aureus isolate OC11223 by broth microdilution method; outline: as §2
Staphylococcus aureus [20] = assay: Antibacterial activity against methicillin-resistant Staphylococcus aureus isolate OC11696 by broth microdilution method; outline: as §2
Staphylococcus aureus [21] = assay: Antibacterial activity against methicillin-resistant Staphylococcus aureus isolate OC12501 by broth microdilution method; outline: as §2
Staphylococcus aureus [22] = assay: Antibacterial activity against methicillin-resistant Staphylococcus aureus isolate OC8530 harboring gyrA S84L and parC I143V mutant gene by broth microdilution method
Outline: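 CLSI M07-A7 broth microdilution MIC in cation-adjusted Mueller-Hinton medium. For S. pneumoniae the medium was supplemented with 5% lysed horse blood. CLSI quality-control strains were included as appropriate.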

Staphylococcus aureus [23] = assay: Antibacterial activity against methicillin-resistant Staphylococcus aureus isolate OC4222 harboring gyrA S84L and parC S80F mutant gene by broth microdilution method; outline: as §2
Staphylococcus aureus [24] = assay: Antibacterial activity against methicillin-resistant Staphylococcus aureus isolate OC2838 by broth microdilution method; outline: as §2
Staphylococcus aureus [25] = assay: Antibacterial activity against methicillin-resistant Staphylococcus aureus isolate OC17042 harboring gyrA S84L/G106D, parC S80F and parE D732N mutant gene by broth microdilution method; outline: as §2
Staphylococcus aureus [26] = assay: Antibacterial activity against methicillin-resistant Staphylococcus aureus isolate OC11521 harboring gyrA S84L/S85P, parC E84G mutant gene by broth microdilution method; outline: as §2
Streptococcus pneumoniae [27] = assay: Antibacterial activity against Streptococcus pneumoniae R6 by agar dilution method
Outline: (§3)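 MICs for the resistance-selection studies were determined by CLSI agar dilution on Mueller-Hinton medium. For S. pneumoniae the medium was supplemented with 5% lysed horse blood. For MRSA fluctuation-assay strains an arithmetic agar dilution scheme was used for a more precise MIC.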

Streptococcus pneumoniae [28] = assay: Antibacterial activity against Streptococcus pneumoniae OC7452 harboring parC S79Y mutant gene by agar dilution method; outline: as §3
Streptococcus pneumoniae [29] = assay: Antibacterial activity against Streptococcus pneumoniae OC7453 harboring gyrA S81F mutant gene by agar dilution method; outline: as §3
Streptococcus pneumoniae [30] = assay: Antibacterial activity against Streptococcus pneumoniae OC6755 harboring gyrA S81F and parC S79Y mutant gene by agar dilution method; outline: as §3

COc1c(N2C[C@@H]3CCCN[C@@H]3C2)c(F)cc2c(=O)c(C(=O)O)cn(C3CC3)c12 [MOXIFLOXACIN]
MIC50 (Streptococcus pneumoniae [1]): 0.25 µg/mL (≈ 0.623 µM) | MIC90 (Streptococcus pneumoniae [1]): 4 µg/mL (≈ 9.96 µM) | MIC50 (Staphylococcus aureus [2]): 2 µg/mL (≈ 4.98 µM) | MIC90 (Staphylococcus aureus [2]): 8 µg/mL (≈ 19.9 µM) | MIC (Staphylococcus aureus [3]): 0.06 µg/mL (≈ 0.149 µM) | MIC50 (Staphylococcus aureus [3]): 0.06 µg/mL (≈ 0.149 µM) | MIC50 (Staphylococcus aureus [4]): 2 µg/mL (≈ 4.98 µM) | MIC90 (Staphylococcus aureus [4]): 8 µg/mL (≈ 19.9 µM) | MIC50 (Staphylococcus aureus [5]): 4 µg/mL (≈ 9.96 µM) | MIC90 (Staphylococcus aureus [5]): 8 µg/mL (≈ 19.9 µM) | MIC50 [6]: 0.06 µg/mL (≈ 0.149 µM) | MIC50 [7]: 2 µg/mL (≈ 4.98 µM) | MIC90 [7]: 4 µg/mL (≈ 9.96 µM) | MIC50 [8]: 2 µg/mL (≈ 4.98 µM) | MIC90 [8]: 4 µg/mL (≈ 9.96 µM) | MIC (Streptococcus pyogenes): 0.12 µg/mL (≈ 0.299 µM) | MIC50 (Streptococcus pyogenes): 0.12 µg/mL (≈ 0.299 µM) | MIC90 (Streptococcus pyogenes): 0.25 µg/mL (≈ 0.623 µM) | MIC50 (Streptococcus agalactiae): 0.25 µg/mL (≈ 0.623 µM) | MIC90 (Streptococcus agalactiae): 0.25 µg/mL (≈ 0.623 µM) | MIC50 [9]: 0.12 µg/mL (≈ 0.299 µM) | MIC90 [9]: 0.25 µg/mL (≈ 0.623 µM) | MIC (Enterococcus faecalis): 0.25 µg/mL (≈ 0.623 µM) | MIC50 (Enterococcus faecalis): 0.25 µg/mL (≈ 0.623 µM) | MIC90 (Enterococcus faecalis): 16 µg/mL (≈ 39.9 µM) | MIC50 (Enterococcus faecium): 4 µg/mL (≈ 9.96 µM) | MIC90 (Enterococcus faecium): > 16 µg/mL | MIC50 (Haemophilus influenzae): 0.015 µg/mL (≈ 0.0374 µM) | MIC90 (Haemophilus influenzae): 0.03 µg/mL (≈ 0.0747 µM) | MIC (Moraxella catarrhalis): 0.06 µg/mL (≈ 0.149 µM) | MIC50 (Moraxella catarrhalis): 0.06 µg/mL (≈ 0.149 µM) | MIC90 (Moraxella catarrhalis): 0.06 µg/mL (≈ 0.149 µM) | MIC50 (Escherichia coli): 32 µg/mL (≈ 79.7 µM) | MIC90 (Escherichia coli): 128 µg/mL (≈ 319 µM) | MIC50 (Klebsiella aerogenes): 0.12 µg/mL (≈ 0.299 µM) | MIC90 (Klebsiella aerogenes): 0.25 µg/mL (≈ 0.623 µM) | MIC50 (Serratia marcescens): 0.5 µg/mL (≈ 1.25 µM) | MIC90 (Serratia marcescens): 1 µg/mL (≈ 2.49 µM) | MIC50 (Proteus mirabilis): 0.5 µg/mL (≈ 1.25 µM) | MIC90 (Proteus mirabilis): 0.5 µg/mL (≈ 1.25 µM) | MIC50 (Providencia stuartii): 32 µg/mL (≈ 79.7 µM) | MIC90 (Providencia stuartii): 64 µg/mL (≈ 159 µM) | MIC50 (Citrobacter freundii): 2 µg/mL (≈ 4.98 µM) | MIC90 (Citrobacter freundii): > 8 µg/mL | MIC50 (Pseudomonas aeruginosa): 2 µg/mL (≈ 4.98 µM) | MIC90 (Pseudomonas aeruginosa): 4 µg/mL (≈ 9.96 µM) | MIC (Streptococcus pneumoniae [10]): 0.25 µg/mL (≈ 0.623 µM) | MIC (Streptococcus pneumoniae [11]): 2 µg/mL (≈ 4.98 µM) | MIC (Streptococcus pneumoniae [12]): 1 µg/mL (≈ 2.49 µM) | MIC (Streptococcus pneumoniae [13]): 2 µg/mL (≈ 4.98 µM) | MIC (Streptococcus pneumoniae [14]): 4 µg/mL (≈ 9.96 µM) | MIC (Streptococcus pneumoniae [15]): 4 µg/mL (≈ 9.96 µM) | MIC (Streptococcus pneumoniae [16]): 8 µg/mL (≈ 19.9 µM) | MIC (Streptococcus pneumoniae [17]): 8 µg/mL (≈ 19.9 µM) | MIC (Streptococcus pneumoniae [18]): 16 µg/mL (≈ 39.9 µM) | MIC (Staphylococcus aureus [19]): 0.06 µg/mL (≈ 0.149 µM) | MIC (Staphylococcus aureus [20]): 1 µg/mL (≈ 2.49 µM) | MIC (Staphylococcus aureus [21]): 1 µg/mL (≈ 2.49 µM) | MIC (Staphylococcus aureus [22]): 2 µg/mL (≈ 4.98 µM) | MIC (Staphylococcus aureus [23]): 2 µg/mL (≈ 4.98 µM) | MIC (Staphylococcus aureus [24]): 4 µg/mL (≈ 9.96 µM) | MIC (Staphylococcus aureus [25]): 8 µg/mL (≈ 19.9 µM) | MIC (Staphylococcus aureus [26]): 32 µg/mL (≈ 79.7 µM) | MIC (Streptococcus pneumoniae [27]): 0.12 µg/mL (≈ 0.299 µM) | MIC (Streptococcus pneumoniae [28]): 0.25 µg/mL (≈ 0.623 µM) | MIC (Streptococcus pneumoniae [29]): 0.5 µg/mL (≈ 1.25 µM) | MIC (Streptococcus pneumoniae [30]): 8 µg/mL (≈ 19.9 µM)
